Reference: ChEMBL document CHEMBL3867440, “Hernandezine, a Bisbenzylisoquinoline Alkaloid with Selective Inhibitory Activity against Multidrug-Resistance-Linked ATP-Binding Cassette Drug Transporter ABCB1” (J Nat Prod, 2016)

How the values were obtained:
KB-V1 = experiment: Induction of apoptosis in human KBV1 cells assessed as viable cells at 1 uM after 48 hrs by Annexin V-FITC/propidium iodide staining based FACS analysis (reference value: 86.1%); format: functional; conditions: KB-V1, 48 h, read-out: Activity
[1] = target: T1, ATP-dependent translocase ABCB1 (Homo sapiens, UniProt P08183); experiment: Inhibition of ABCB1 in human KBV1 cells assessed as potentiation of doxorubicin-induced cytotoxicity by measuring doxorubicin resistance ratio at 200 nM after 72 hrs by MTT assay relative to parental KB-3-1 cells (reference value: 34); format: cell-based; conditions: kbv1, 72 h, 0.2 µM
T1 sequence (P08183 whole entry): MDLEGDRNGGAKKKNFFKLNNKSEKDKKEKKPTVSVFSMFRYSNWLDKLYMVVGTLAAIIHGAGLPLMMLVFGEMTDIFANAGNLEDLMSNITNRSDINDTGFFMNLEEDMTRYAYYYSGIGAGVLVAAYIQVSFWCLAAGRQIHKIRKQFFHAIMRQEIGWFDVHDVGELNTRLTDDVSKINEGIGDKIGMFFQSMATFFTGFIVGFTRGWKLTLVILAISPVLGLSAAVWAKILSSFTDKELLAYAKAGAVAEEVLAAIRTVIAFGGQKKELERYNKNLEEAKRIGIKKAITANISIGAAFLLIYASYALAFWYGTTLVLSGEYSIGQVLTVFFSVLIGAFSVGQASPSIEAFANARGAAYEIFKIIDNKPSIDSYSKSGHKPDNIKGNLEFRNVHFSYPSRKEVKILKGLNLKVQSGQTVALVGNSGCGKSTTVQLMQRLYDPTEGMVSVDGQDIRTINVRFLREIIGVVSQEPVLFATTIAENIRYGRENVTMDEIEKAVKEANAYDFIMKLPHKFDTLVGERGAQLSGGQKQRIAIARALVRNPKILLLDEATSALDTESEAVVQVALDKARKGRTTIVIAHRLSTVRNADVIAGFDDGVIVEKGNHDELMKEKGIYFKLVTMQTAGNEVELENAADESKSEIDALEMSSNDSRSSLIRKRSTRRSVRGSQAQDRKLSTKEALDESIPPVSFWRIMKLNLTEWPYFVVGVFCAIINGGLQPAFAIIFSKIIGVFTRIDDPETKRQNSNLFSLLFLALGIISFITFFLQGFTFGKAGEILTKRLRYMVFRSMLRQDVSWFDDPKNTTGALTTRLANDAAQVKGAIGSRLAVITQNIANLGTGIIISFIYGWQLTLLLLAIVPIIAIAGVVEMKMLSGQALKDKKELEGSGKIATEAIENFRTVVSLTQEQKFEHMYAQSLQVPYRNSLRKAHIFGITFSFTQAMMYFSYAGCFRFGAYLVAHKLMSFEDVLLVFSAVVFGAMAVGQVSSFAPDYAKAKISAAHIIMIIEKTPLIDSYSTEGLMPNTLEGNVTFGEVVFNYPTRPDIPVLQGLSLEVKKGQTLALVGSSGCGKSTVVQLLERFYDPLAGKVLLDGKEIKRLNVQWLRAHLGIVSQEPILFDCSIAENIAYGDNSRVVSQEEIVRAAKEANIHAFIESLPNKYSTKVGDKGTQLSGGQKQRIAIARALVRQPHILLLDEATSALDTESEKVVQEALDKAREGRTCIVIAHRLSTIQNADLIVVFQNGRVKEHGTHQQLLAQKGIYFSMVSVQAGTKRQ
In short: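 Cells were kept in drug-free DMEM with 10% FCS for 7 days before assay, then plated at 5000 cells/well for 24 h. Drug at various concentrations was added with a nontoxic fixed level of modulator for 72 h, and the read-out was MTT. IC50 came from fitted curves (≥3 experiments). RR = IC50 of the resistant line / IC50 of the parental line.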

[2] = target: T1, ATP-dependent translocase ABCB1; experiment: Inhibition of ABCB1 in human NCI-ADR-RES cells assessed as reduction of calcein efflux at 1 uM by -based FACS analysis; format: cell-based
In short: (§1)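 Trypsinized cells were resuspended in IMDM with 5% FCS. Calcein-AM was added to 3 × 10^5 cells in 4 mL IMDM, with or without 1 μM test compound or 3 μM tariquidar. Intracellular calcein fluorescence was read immediately by flow cytometry, with the drug-sensitive parental line run in parallel.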

[3] = target: T1, ATP-dependent translocase ABCB1; experiment: Inhibition of ABCB1 in human KBV1 cells assessed as reduction in Calcein-AM dye efflux 1 uM by FACS analysis; format: cell-based; conditions: kbv1, 1 µM; in short: as §1
[4] = target: T1, ATP-dependent translocase ABCB1; experiment: Inhibition of human ABCB1 transfected in HEK293 cells assessed as potentiation of doxorubicin-induced cytotoxicity by measuring doxorubicin resistance ratio at 100 nM after 72 hrs by CCK8 assay relative to parental HEK293 cells (reference value: 96); format: cell-based; conditions: hek293, 72 h, 0.1 µM

inhibition (INH) [2]: Active
inhibition (INH) [3]: Active
Compound: COc1ccc2cc1Oc1ccc(cc1)C[C@H]1c3cc(c(OC)cc3CCN1C)Oc1c(OC)c(OC)c(OC)c3c1[C@H](C2)N(C)CC3 [HERNANDEZINE]
viability at 1 µM (KB-V1): 87.6%
Ratio [1]: 2
Ratio [4]: 11
